Tests used:
[1] = biological target: T1, Angiotensin-converting enzyme (Oryctolagus cuniculus, UniProt P12822); assay: In vitro inhibition of Angiotensin I converting enzyme isolated from rabbit lung extract.; format: tissue-based
T1 sequence (P12822 whole entry): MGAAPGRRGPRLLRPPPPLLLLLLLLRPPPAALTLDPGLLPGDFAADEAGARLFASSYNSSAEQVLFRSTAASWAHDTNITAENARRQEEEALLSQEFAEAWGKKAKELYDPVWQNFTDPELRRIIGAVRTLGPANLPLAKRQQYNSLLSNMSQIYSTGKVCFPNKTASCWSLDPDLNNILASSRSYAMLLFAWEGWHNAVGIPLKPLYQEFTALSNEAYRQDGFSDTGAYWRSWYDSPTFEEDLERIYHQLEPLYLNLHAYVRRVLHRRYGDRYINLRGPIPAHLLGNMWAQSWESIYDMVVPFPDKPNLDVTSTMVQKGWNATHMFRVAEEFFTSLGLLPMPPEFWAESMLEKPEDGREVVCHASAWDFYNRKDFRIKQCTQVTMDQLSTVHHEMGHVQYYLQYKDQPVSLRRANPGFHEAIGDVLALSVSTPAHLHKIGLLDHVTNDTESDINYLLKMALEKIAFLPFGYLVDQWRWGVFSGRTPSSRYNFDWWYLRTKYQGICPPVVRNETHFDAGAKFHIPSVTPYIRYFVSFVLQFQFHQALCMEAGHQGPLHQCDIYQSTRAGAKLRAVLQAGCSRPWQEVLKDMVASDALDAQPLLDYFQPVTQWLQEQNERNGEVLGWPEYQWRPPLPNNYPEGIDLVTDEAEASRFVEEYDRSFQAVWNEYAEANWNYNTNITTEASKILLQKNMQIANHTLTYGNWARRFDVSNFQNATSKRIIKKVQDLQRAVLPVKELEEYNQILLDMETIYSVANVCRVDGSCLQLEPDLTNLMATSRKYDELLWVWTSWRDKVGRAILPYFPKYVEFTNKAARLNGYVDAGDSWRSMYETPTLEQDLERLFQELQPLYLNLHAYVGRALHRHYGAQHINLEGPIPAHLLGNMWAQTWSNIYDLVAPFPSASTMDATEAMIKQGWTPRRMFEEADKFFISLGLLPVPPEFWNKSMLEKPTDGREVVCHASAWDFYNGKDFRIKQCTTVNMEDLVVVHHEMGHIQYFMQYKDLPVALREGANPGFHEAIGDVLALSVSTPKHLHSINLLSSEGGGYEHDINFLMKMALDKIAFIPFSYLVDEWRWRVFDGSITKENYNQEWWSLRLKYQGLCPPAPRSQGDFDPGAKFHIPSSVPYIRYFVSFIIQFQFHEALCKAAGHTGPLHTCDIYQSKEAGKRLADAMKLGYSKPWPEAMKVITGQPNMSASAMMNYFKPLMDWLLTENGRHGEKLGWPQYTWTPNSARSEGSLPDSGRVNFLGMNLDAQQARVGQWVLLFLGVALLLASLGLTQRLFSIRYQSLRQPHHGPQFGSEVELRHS
In short: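 Rabbit lung acetone powder extract (1:20 dilution) as enzyme source; spectrophotometric hippuric acid formation from hippuryl-L-histidyl-L-leucine (5 mM final). Final concentrations: 100 mM phosphate buffer pH 8.3, 300 mM NaCl; varied inhibitor concentrations or vehicle. Incubated 30 min at 37 °C. Stopped with 1 N HCl, then ethyl acetate added.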

Neprilysin = biological target: T2, Neprilysin (Rattus norvegicus, UniProt P07861); assay: In vitro inhibition of purified rat kidney Neutral endopeptidase.
T2 sequence (P07861 whole entry): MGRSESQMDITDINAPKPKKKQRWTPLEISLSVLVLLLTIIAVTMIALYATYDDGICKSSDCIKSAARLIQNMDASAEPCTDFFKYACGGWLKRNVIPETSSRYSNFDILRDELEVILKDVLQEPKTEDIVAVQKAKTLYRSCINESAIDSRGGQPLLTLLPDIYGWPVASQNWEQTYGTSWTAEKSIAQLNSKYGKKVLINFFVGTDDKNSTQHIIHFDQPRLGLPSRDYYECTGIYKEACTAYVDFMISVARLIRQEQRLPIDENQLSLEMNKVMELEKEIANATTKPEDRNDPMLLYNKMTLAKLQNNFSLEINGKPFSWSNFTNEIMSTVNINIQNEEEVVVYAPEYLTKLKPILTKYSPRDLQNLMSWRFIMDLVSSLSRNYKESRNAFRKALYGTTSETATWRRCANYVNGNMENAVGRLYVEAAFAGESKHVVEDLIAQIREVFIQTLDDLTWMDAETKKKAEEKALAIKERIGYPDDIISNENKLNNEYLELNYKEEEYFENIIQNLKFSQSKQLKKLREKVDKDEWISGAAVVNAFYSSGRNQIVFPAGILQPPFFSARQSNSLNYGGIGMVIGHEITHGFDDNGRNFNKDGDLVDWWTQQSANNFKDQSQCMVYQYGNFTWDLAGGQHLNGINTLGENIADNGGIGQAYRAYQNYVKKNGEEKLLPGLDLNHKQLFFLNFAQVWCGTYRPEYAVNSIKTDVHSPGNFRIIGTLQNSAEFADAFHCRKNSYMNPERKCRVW
In short: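 Rat kidney membrane enzyme solubilized (1% deoxycholate, papain/DTT, 37 °C 90 min), purified by gel filtration and phenyl sepharose. Enzyme in 0.05% Triton X-100 with 50 mM Tris-HCl pH 7.5, preincubated 10 min with inhibitor; 0.5 mM dansyl-Gly-Phe-Arg added. Incubated 37 °C, 30 min; stopped with HCl. Dansyl-Gly extracted into ethyl acetate; fluorescence ex 342/em 510 nm, zero-time corrected, versus no-inhibitor.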

Rattus norvegicus = assay: Intravenous effective dose required to inhibit 50% of the AI pressor response in normotensive rats; format: functional
In short: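 Conscious male Sprague-Dawley rats (220-240 g), aortic and vena caval catheters, four per assay. Various doses given iv in 5% NaHCO3. AI (310 ng/kg iv) pressor responses taken before dosing and at 2-30 min intervals up to 6 h. Maximum-inhibition time point per dose used for the dose-response curve; ED50 interpolated.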

IC50 [1] [nM]	IC50 (Neprilysin) [nM]	Compound	ED50 (Rattus norvegicus) [µmol/kg]
11	40	CCC[C@H]1CCC[C@H](NC(=O)[C@@H](S)Cc2ccccc2)C(=O)N1CC(=O)O	0.06
16	149	C[C@@H]1CCC[C@H](NC(=O)[C@@H](S)Cc2ccccc2)C(=O)N1CC(=O)O	–
17	1650	O=C(O)CN1C(=O)[C@@H](NC(=O)[C@@H](S)Cc2ccccc2)CCC[C@@H]1C1CCCC1	–
14	466	CCC[C@@H]1CCC[C@H](NC(=O)[C@@H](S)Cc2ccccc2)C(=O)N1CC(=O)O	–
907	1000	CC(C)[C@@H](C(=O)O)N1CCCC[C@H](NC(=O)[C@@H](S)Cc2ccccc2)C1=O	–
5	17	CCC[C@H]1CCC[C@H](NC(=O)[C@@H](S)Cc2ccccc2)C(=O)N1[C@@H](C)C(=O)O	0.12
25	86	CCC[C@H]1CCC[C@H](NC(=O)[C@@H](S)Cc2ccccc2)C(=O)N1[C@@H](CC)C(=O)O	–
–	–	C[C@H](NC(=O)[C@@H](S)Cc1ccccc1)C(=O)N1CCC[C@H]1C(=O)O	0.06
5	18	O=C(N[C@H]1CCC[C@H]2CC[C@@H](C(=O)O)N2C1=O)[C@@H](S)Cc1ccccc1	0.06
12	6	O=C(O)CN1C(=O)[C@@H](NC(=O)[C@@H](S)Cc2ccccc2)CCc2ccccc21	0.02
479	32	O=C(N[C@H]1CCCCN([C@@H](Cc2ccccc2)C(=O)O)C1=O)[C@@H](S)Cc1ccccc1	–
26	92	C[C@@H](C(=O)O)N1CCCC[C@H](NC(=O)[C@@H](S)Cc2ccccc2)C1=O	1.22
25	31	O=C(O)CN1C(=O)[C@@H](NC(=O)[C@@H](S)Cc2ccccc2)CCC[C@@H]1CCO	0.08
11	25	O=C(N[C@H]1CCC[C@H]2CCC[C@@H](C(=O)O)N2C1=O)[C@@H](S)Cc1ccccc1	0.12
22	82	O=C(O)CN1CCCC[C@H](NC(=O)[C@@H](S)Cc2ccccc2)C1=O	0.84
8	49	C[C@H]1CCC[C@H](NC(=O)[C@@H](S)Cc2ccccc2)C(=O)N1CC(=O)O	0.11
7	64	C=CC[C@H]1CCC[C@H](NC(=O)[C@@H](S)Cc2ccccc2)C(=O)N1CC(=O)O	0.04
23	140	O=C(O)CN1C(=O)[C@@H](NC(=O)[C@@H](S)Cc2ccccc2)CCC[C@@H]1CC1CC1	–
10	1660	CC(C)C[C@H]1CCC[C@H](NC(=O)[C@@H](S)Cc2ccccc2)C(=O)N1CC(=O)O	–
